ChEMBL document CHEMBL3860061, “A Novel Parkinson's Disease Drug Candidate with Potent Anti-neuroinflammatory Effects through the Src Signaling Pathway” (J Med Chem, 2016)
pIC50: −log10 of the molar value. The source made the active and inactive calls. No cut-off for these calls is given here.

Legend:
[1] = molecular target: Proto-oncogene tyrosine-protein kinase Src (Mus musculus, UniProt P05480); test: Inhibition of Src in mouse BV2 cells assessed as suppression of LPS-induced NO release preincubated for 1 hr followed by LPS addition measured after 24 hrs by Griess assay; type: cell-based, BV-2
Summary of the method: (§1)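 BV-2 cells in DMEM/10% FBS, plated at 5×10^3 per well. After 24 h, treated at 100, 50, 10, 5, 1 and 0.1 µM; 1 h later LPS 300 ng/mL added. After another 24 h, nitrite in the medium measured by Griess assay.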

[2] = molecular target: Proto-oncogene tyrosine-protein kinase Src (Mus musculus) (UniProt P05480); test: Inhibition of Src signaling pathway in mouse BV2 cells assessed as suppression of LPS-induced NO release at 0.1 to 100 uM preincubated for 1 hr followed by LPS addition measured after 24 hrs relative to control by Griess assay; type: cell-based; settings: BV-2; summary of the method: as §1
[3] = molecular target: Proto-oncogene tyrosine-protein kinase Src (Mus musculus) (UniProt P05480); test: Inhibition of Src signaling pathway in mouse BV2 cells assessed as suppression of LPS-induced NO release at […] preincubated for 1 hr followed by LPS addition measured after 24 hrs relative to control by Griess assay; type: cell-based; settings: BV-2
[4] = molecular target: Proto-oncogene tyrosine-protein kinase Src (Rattus norvegicus) (UniProt Q9WUD9); test: Inhibition of Src in Sprague-Dawley rat primary mixed mesecephalic neuron/glial cells assessed as suppression of LPS-induced microglia activation by measuring Iba-1 expression at 10 uM preincubated for 1 hr followed by LPS challenge measured after 24 hrs
[5] = molecular target: Proto-oncogene tyrosine-protein kinase Src (Rattus norvegicus) (UniProt Q9WUD9); test: Inhibition of SRC in Sprague-Dawley rat primary mixed mesecephalic neuron/glial cells assessed as protection against LPS-induced dopaminergic neuro-toxicity by measuring TH expression at 10 uM preincubated for 1 hr followed by LPS challenge measured after 7 days by Western blot analysis
Summary of the method: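 Mixed mesencephalic neuron/glia cultures from E14 Sprague-Dawley rats, used at 7 days. Agent at 10 µM added 1 h before LPS 100 ng/mL; TH measured by Western blot after 7 days, n = 4.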

[6] = molecular target: Proto-oncogene tyrosine-protein kinase Src (Rattus norvegicus) (UniProt Q9WUD9); test: Inhibition of Src in Sprague-Dawley rat primary mixed mesecephalic neuron/glial cells assessed as suppression of LPS-induced TNFalpha expression at 10 uM preincubated for 1 hr followed by LPS challenge measured after 5 hrs by ELISA
Summary of the method: (§2)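 Mixed mesencephalic neuron/glia cultures from E14 Sprague-Dawley rats, used at 7 days. Agent at 10 µM added 1 h before LPS 100 ng/mL; IL-1β and TNF-α in medium measured by ELISA after 5 h, n = 6.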

[7] = molecular target: Proto-oncogene tyrosine-protein kinase Src (Rattus norvegicus) (UniProt Q9WUD9); test: Inhibition of Src in Sprague-Dawley rat primary mixed mesecephalic neuron/glial cells assessed as suppression of LPS-induced IL-1beta expression at 10 uM preincubated for 1 hr followed by LPS challenge measured after 5 hrs by ELISA; summary of the method: as §2
[8] = Drug uptake in ICR mouse plasma at 50 mg/kg, ig after 5 mins by LC/MS/MS analysis; type: ADME, organism-based; settings: in vivo, po
[9] = Cmax in ICR mouse brain at 50 mg/kg, ig up to 8 hrs by LC/MS/MS analysis; type: ADME, organism-based; parameters: dose 50 mg/kg, route […]; settings: in vivo, po, BLD = below limit of detection
Summary of the method: (§3)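 Male ICR mice (22–25 g), fasted 16 h, single intragastric dose of 50 mg/kg. Blood and brain sampled at 5, 15, 30 min and 1, 2, 4, 8 h after decapitation. Plasma spun 4000 rpm 5 min; brain homogenised in saline and spun. Extracts run by LC/MS/MS on C18 columns at 30 °C, isocratic 70% acetonitrile (1% TFA)/30% water, 0.2 mL/min. Mean ± SD, n = 6.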

[10] = AUC (0 to infinity) in ICR mouse brain at 50 mg/kg, ig up to 8 hrs by LC/MS/MS analysis; type: ADME, organism-based; parameters: dose 50 mg/kg, route […], time infinity; settings: in vivo, po, BLD = below limit of detection; summary of the method: as §3
[11] = Cmax in ICR mouse blood at 50 mg/kg, ig up to 8 hrs by LC/MS/MS analysis; type: ADME, organism-based; parameters: dose 50 mg/kg, route […]; settings: po; summary of the method: as §3
[12] = Half life in ICR mouse blood at 50 mg/kg, ig up to 8 hrs by LC/MS/MS analysis; type: ADME, organism-based; settings: po; summary of the method: as §3
[13] = AUC (0 to infinity) in ICR mouse blood at 50 mg/kg, ig up to 8 hrs by LC/MS/MS analysis; type: ADME, organism-based; parameters: dose 50 mg/kg, route […], time infinity; settings: in vivo, po; summary of the method: as §3
[14] = molecular target: Voltage-gated inwardly rectifying potassium channel KCNH2 (Homo sapiens, UniProt Q12809); test: Inhibition of human ERG by whole cell voltage clamp assay
Summary of the method: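 Whole-cell voltage clamp. Internal solution: KCl 130 mM, MgCl2 1 mM, EGTA 5 mM, ATP-Mg 5 mM, HEPES 10 mM, pH 7.2. Bath: NaCl 137, CaCl2 1.8, KCl 4, MgCl2 1, glucose 5, HEPES 10 mM, pH 7.4. From a holding potential of −70 mV, 2-s steps to 50 mV in 10 mV increments every 15 s; tail current recorded on a 2-s step from +50 to −40 mV.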

Mus musculus [15] = test: Hepatotoxicity in ICR mouse at 1000 mg/kg administered through oral gavage for 14 consecutive days; type: toxicity, organism-based; settings: in vivo
Summary of the method: (§4)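 Mice dosed by oral gavage at 250, 500 and 1000 mg/kg for 14 consecutive days. General condition monitored throughout; liver and kidney clinical chemistry assessed.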

[16] = Toxicity in ICR mouse assessed as mortality administered through oral gavage; type: organism-based; settings: in vivo
Mus musculus [17] = test: Nephrotoxicity in ICR mouse at 1000 mg/kg administered through oral gavage for 14 consecutive days; type: toxicity, organism-based; settings: in vivo; summary of the method: as §4

Sequence of Proto-oncogene tyrosine-protein kinase Src (Rattus norvegicus) (Q9WUD9 2-536 limits assumed): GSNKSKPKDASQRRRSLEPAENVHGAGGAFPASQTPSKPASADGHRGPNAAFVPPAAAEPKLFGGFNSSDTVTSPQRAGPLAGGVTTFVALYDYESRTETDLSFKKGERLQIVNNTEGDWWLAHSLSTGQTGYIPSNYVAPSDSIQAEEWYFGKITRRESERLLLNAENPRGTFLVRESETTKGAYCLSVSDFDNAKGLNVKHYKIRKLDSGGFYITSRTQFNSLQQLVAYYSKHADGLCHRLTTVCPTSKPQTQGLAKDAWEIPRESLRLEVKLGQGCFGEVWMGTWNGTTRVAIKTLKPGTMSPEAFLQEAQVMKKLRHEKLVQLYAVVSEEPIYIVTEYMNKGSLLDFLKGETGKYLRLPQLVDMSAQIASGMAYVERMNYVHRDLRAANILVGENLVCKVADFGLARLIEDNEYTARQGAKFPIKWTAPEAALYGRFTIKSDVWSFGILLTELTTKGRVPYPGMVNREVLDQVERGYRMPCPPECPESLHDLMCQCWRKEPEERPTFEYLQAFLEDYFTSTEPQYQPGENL
Sequence of Proto-oncogene tyrosine-protein kinase Src (P05480 2-535 limits assumed): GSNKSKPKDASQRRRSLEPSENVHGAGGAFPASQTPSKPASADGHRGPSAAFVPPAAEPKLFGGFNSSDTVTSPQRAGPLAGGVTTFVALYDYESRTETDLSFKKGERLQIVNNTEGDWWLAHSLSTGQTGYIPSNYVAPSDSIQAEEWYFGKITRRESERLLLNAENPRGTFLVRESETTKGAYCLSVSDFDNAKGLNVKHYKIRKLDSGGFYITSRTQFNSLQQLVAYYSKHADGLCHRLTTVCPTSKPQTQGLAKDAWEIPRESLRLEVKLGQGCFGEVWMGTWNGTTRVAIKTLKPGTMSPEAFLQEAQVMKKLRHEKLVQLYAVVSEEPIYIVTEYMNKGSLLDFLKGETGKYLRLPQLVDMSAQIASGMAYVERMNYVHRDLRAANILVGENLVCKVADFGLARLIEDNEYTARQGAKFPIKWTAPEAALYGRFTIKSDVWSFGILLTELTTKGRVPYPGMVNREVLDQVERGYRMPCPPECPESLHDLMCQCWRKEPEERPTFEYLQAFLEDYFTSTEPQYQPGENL
Sequence of Proto-oncogene tyrosine-protein kinase Src (Mus musculus) (P05480 2-535 limits assumed): as above
Sequence of Voltage-gated inwardly rectifying potassium channel KCNH2 (Q12809 whole entry): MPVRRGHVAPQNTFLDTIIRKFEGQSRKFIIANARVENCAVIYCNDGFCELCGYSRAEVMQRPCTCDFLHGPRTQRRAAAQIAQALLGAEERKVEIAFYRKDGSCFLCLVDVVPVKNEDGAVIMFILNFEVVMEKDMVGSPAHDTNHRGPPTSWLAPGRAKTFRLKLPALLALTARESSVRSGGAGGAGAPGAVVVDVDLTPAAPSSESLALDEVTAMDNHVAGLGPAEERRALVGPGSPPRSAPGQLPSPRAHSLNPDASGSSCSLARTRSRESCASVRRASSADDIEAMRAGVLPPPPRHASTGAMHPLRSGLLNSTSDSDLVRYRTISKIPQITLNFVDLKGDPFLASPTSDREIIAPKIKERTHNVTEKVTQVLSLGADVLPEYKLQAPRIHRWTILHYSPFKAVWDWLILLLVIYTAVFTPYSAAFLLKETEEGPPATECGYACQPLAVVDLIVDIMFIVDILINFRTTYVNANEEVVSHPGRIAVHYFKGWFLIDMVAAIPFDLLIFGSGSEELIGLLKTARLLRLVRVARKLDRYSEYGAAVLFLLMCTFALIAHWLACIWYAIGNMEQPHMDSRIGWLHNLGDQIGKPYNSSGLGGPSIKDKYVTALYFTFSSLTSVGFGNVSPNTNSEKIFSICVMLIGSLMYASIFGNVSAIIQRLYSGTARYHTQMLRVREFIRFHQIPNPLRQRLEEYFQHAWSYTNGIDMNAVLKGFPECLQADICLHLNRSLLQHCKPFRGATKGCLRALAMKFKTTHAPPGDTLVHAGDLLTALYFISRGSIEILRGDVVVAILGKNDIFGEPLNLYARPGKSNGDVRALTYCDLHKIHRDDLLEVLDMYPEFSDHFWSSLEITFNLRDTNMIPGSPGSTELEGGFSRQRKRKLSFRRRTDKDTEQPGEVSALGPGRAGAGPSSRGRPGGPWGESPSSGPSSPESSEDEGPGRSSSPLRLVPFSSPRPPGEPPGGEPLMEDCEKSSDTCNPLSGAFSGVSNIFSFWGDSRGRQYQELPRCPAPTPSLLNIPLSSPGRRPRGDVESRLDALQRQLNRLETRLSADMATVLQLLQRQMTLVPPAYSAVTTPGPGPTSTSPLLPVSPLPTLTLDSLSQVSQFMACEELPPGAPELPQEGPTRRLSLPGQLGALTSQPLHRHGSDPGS

pIC50 [1] | Structure (SMILES) | other results
4.59 | COc1ccc(C(=O)CC(C)C)c(OC[C@@H](O)CNC(C)C)c1 | –
4.12 | COc1cc(OC)c(C(=O)CC(C)C)c(OCC(O)CNC(C)(C)C)c1 (stereo not given) | –
4.39 | COc1ccc(C(=O)CC(C)C)c(OC[C@H](O)CNC(C)C)c1 | –
3.71 | CC(=O)c1c(O)cc(O)cc1O [2,4,6-TRIHYDROXYACETOPHENONE] | –
4.13 | CC(C)CC(=O)c1c(O)cc(O)cc1OCC(O)CNC(C)C (stereo not given) | –
4.95 | COc1cc(OC)c(C(=O)CC(C)C)c(OC)c1 | –
4.38 | COc1cc(OC)c(C(=O)CC(C)C)c(OC[C@H](O)CNC(C)C)c1 | –
4.62 | CC(C)CC(=O)c1c(O)cc(O)cc1OC[C@@H](O)CNC(C)(C)C | –
4.55 | COc1ccc(C(=O)CC(C)C)c(OC[C@H](O)CNC(C)(C)C)c1 | –
3.86 | COc1ccc(C(=O)CC(C)C)c(OCC(O)CNC(C)(C)C)c1 (stereo not given) | –
4.04 | CC(C)CC(=O)c1ccc(O)cc1 | –
4.29 | COc1cc(O)c(C(=O)CC(C)C)c(OC)c1 | –
3.95 | COc1ccc(C(=O)CC(C)C)c(O)c1 | –
4.84 | COc1cc(OC)c(CN[C@@H](CC(=O)O)C(=O)O)c(OC)c1 | inhibition [2]: Active
4.02 | COc1cc(OC)c(C(=O)CN2CCN(C)CC2)c(OC)c1 | –
– | COc1cc(OC)c(CN[C@@H](Cc2cnc[nH]2)C(=O)O)c(OC)c1 | inhibition [3]: < 50%
– | COc1cc(OC)c(CN[C@@H](Cc2ccccc2)C(=O)O)c(OC)c1 | inhibition [3]: < 50%
– | COc1cc(OC)c(CNCC(=O)O)c(OC)c1 | inhibition [3]: < 50%
4.43 | CC(C)CC(=O)c1c(O)cc(O)cc1OC[C@H](O)CNC(C)(C)C | –
4.03 | CC(C)NC(=O)c1c(O)cc(O)cc1O | –
5.66 | COc1cc(/C=C/C(=O)CC(=O)/C=C/c2ccc(O)c(OC)c2)ccc1O [CURCUMIN] | –

pIC50 [1] | Structure (SMILES) | other results
– | COc1cc(OC)c(CNC(C)C)c(OC)c1 | inhibition [3]: < 50%
– | CC(C)CC(=O)c1c(O)cc(O)cc1OC[C@H](O)CNC(C)C | inhibition [3]: < 50%
4.07 | COc1cc(OC)c(C(=O)CC(C)C)c(OCC(O)CNC(C)C)c1 (stereo not given) | –
4.27 | COc1ccc(C(=O)CC(C)C)c(OC[C@@H](O)CNC(C)(C)C)c1 | –
4.26 | CN(CCCC(=O)c1c(O)cc(O)cc1O)C1CCCCC1 | –
5.07 | CC(C)CC(=O)c1c(O)cc(O)cc1OCc1c(-c2ccccc2)no[n+]1[O-] | inhibition [4]: Active; inhibition [5]: Active; inhibition [6]: Active; inhibition [7]: Active; Drug uptake [8]: Active
– | COc1cc(OC)c(C(=O)CC(C)C)c(OC[C@H](O)CNC(C)(C)C)c1 | inhibition [3]: < 50%
– | CC(C)CC(=O)c1c(O)cc(O)cc1OC[C@@H](O)CNC(C)C | inhibition [3]: < 50%
4.41 | COc1cc(OC)c(CN[C@@H](C)C(=O)O)c(OC)c1 | –
3.86 | COc1cc(OC)c(C(=O)CC(C)C)c(OC[C@@H](O)CNC(C)C)c1 | –
4.43 | CCCCNC(=O)c1c(O)cc(O)cc1O | –
4.95 | CCCCC(=O)c1c(O)cc(O)cc1O | –
4.64 | CCN1CCN(CC(=O)c2c(OC)cc(OC)cc2OC)CC1 | –
5.08 | COc1cc(OC)c(CN[C@@H](CCC(=O)O)C(=O)O)c(OC)c1 | inhibition [4]: Active; inhibition [5]: Active; Cmax [9]: Bld; AUC [10]: Bld; inhibition [6]: Active; inhibition [2]: Active; Cmax [11]: 1640 ng/mL; inhibition [7]: Active; Drug uptake [8]: Active; half-life [12]: 1.1 h; AUC [13]: 3195.1 µg·L·h
4.95 | COc1cc(OC)c(C(=O)CC(C)C)c(OC[C@@H](O)CNC(C)(C)C)c1 | –
– | COc1ccc(C(=O)CC(C)C)c(OCC(O)CNC(C)C)c1 (stereo not given) | inhibition [3]: < 50%
3.74 | O=C(CCCN1CCCCC1)c1c(O)cc(O)cc1O | –
– | O=C(CCCN1CCN(c2cccc(Cl)c2)CC1)c1c(O)cc(O)cc1O | inhibition [3]: < 50%
4.66 | CC(C)CC(=O)c1c(O)cc(O)cc1OCC(O)CNC(C)(C)C (stereo not given) | –
4.29 to 4.30 | CC(C)CC(=O)c1c(O)cc(O)cc1O | –

Structure (SMILES) | pIC50 [1] | other results
COc1cc(OC)c(C(=O)CN2CCCCC2)c(OC)c1 | 4.60 | –
COc1cc(O)cc(O)c1C(=O)CC(C)C | 5.24 | inhibition (INH) [14]: Active; inhibition [4]: Active; Activity (Mus musculus [15]): Toxic; inhibition [5]: Active; inhibition [6]: Active; LD50 [16]: 2000 mg/kg; Activity (Mus musculus [17]): Toxic; inhibition [7]: Active; Drug uptake [8]: Active
COc1cc(OC)c(C(=O)CN2CCOCC2)c(OC)c1 | 4.49 | –
